Results from different studies.
Lines come from different studies, so protocols differ.
Target: Tyrosine-protein kinase ABL2 (ABL2, Homo sapiens, UniProt P42684)

COc1ccc2[nH]c3c4[nH]c5ccc(OC)cc5c4c4c(c3c2c1)C(=O)NC4=O
remaining binding (binding, competition with immobilised ligand; 1 µM): 82%

C#Cc1cc(-c2cc(Nc3nc(N[C@@H](C)c4ccc(F)cn4)ncc3Cl)n[nH]2)ccc1C=O
inhibition (enzyme activity, inhibitor; 0.2 µM): 26.4%

CCCCC(=O)Nc1ccc(-c2ccc3ncn(CCC)c(=O)c3c2)cn1
remaining binding (binding, competition with immobilised ligand; 0.5 µM): 100%

Cc1ccc(NC(=O)c2ccnc(C(F)(F)F)c2)cc1-c1cc(OCCO)nc(N2CCOCC2)c1
remaining binding (binding, competition with immobilised ligand; 1 µM): 99%

CO[C@@H]1[C@H](N(C)C(=O)c2ccccc2)C[C@H]2O[C@]1(C)n1c3ccccc3c3c4c(c5c6ccccc6n2c5c31)C(=O)NC4
inhibition (enzyme activity, inhibitor; 1 µM): 17%

COc1ccc2oc(-c3ccc4nc(N)oc4c3)c/c(=N\c3ccccc3NC(=O)CCN)c2c1
remaining binding (binding; 1 µM): 101%

CC#CC(=O)N1CCC[C@H]1c1nc(-c2ccc(C(=O)Nc3ccccn3)cc2)c2c(N)nccn12
inhibition (enzyme activity, inhibitor; 1 µM): 10%

C1=C/COCc2cc(ccc2OCCN2CCCC2)Nc2nccc(n2)-c2cccc(c2)COC/1
remaining binding (binding; 0.1 µM): 74%
